Measured values from ChEMBL document CHEMBL1165950, “Design and synthesis of new potent anticancer pyrazoles with high FLT3 kinase inhibitory selectivity” (Bioorg Med Chem, 2010).

Columns and labels:
Type in all cases: functional
[1] = test system: SK-MEL-2; experiment: Cytotoxicity against human SK-MEL-2 cells assessed as cell growth at 0.01 uM after 48 hrs by sulforhodamine B assay; conditions: SK-MEL-2, 48 h, read-out: Activity
[2] = test system: HL-60(TB); experiment: Cytotoxicity against human HL-60(TB) cells assessed as cell growth at 10 uM; conditions: read-out: Activity
In short: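 NCI 60-cell panel screen at a single concentration of 10 µM. Cells are grown in RPMI 1640 with 5% FBS and 2 mM L-glutamine and read by SRB protein staining at 515 nm. Percent growth is measured relative to time-zero and untreated controls; inhibition % is 100 minus growth %.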

[3] = Growth inhibition of human Hs 578T cells after 48 hrs by sulforhodamine B assay
In short: (§1)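 NCI 60-cell screen, five-dose mode. Cells grown in RPMI 1640 with 5% FBS and 2 mM L-glutamine and plated at 5000-40,000 cells/well according to doubling time. After 24 h preincubation, a Tz plate was TCA-fixed. Five concentrations (10-fold or 1/2 log dilutions) were applied for 48 h at 37 °C. SRB staining read at 515 nm. IC50 taken from [(Ti-Tz)/(C-Tz)]×100 = 50.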

[4] = Cytotoxicity against human Hs 578T cells assessed as cell growth at 10 uM after 48 hrs by sulforhodamine B assay; conditions: read-out: Activity
[5] = test system: SF-268; experiment: Cytotoxicity against human SF268 cells assessed as cell growth at 100 nM after 48 hrs by sulforhodamine B assay; conditions: SF-268, 48 h, read-out: Activity
[6] = test system: SK-MEL-5; experiment: Cytotoxicity against human SK-MEL-5 cells assessed as cell growth at 10 uM; conditions: read-out: Activity
In short: (§2)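 NCI-60 screen: cells grown in RPMI 1640 with 5% FBS and 2 mM L-glutamine, plated at 5000–40,000 cells/well according to doubling time, and preincubated 24 h at 37 °C, 5% CO2. The single 10 µM dose (DMSO stock) was added, then incubated 48 h. Cells were TCA-fixed and stained with 0.4% SRB, read at 515 nm, and growth % calculated against time-zero and control plates.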

[7] = test system: MDA-MB-231; experiment: Cytotoxicity against human MDA-MB-231 cells assessed as cell growth at 0.001 uM after 48 hrs by sulforhodamine B assay; conditions: MDA-MB-231, 48 h, read-out: Activity
[8] = test system: OVCAR-4; experiment: Cytotoxicity against human OVCAR4 cells assessed as cell growth at 0.01 uM after 48 hrs by sulforhodamine B assay; conditions: OVCAR-4, 48 h, read-out: Activity
[9] = test system: BT-549; experiment: Growth inhibition of human BT549 cells after 48 hrs by sulforhodamine B assay; conditions: BT-549, 48 h
In short: (§3)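 NCI five-dose SRB assay in RPMI 1640 with 5% FBS and 2 mM L-glutamine. Cells were preincubated 24 h, then exposed 48 h at 37 °C to five concentrations (10-fold or half-log serial dilutions from DMSO stocks). TCA fixation, SRB staining, and absorbance at 515 nm followed. IC50 was taken where [(Ti−Tz)/(C−Tz)]×100 = 50, with Tz as time-zero cell density.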

[10] = test system: PC-3; experiment: Cytotoxicity against human PC3 cells assessed as cell growth at 100 nM after 48 hrs by sulforhodamine B assay; conditions: PC-3, 48 h, read-out: Activity
[11] = test system: SW-620; experiment: Cytotoxicity against human SW620 cells assessed as cell growth at 0.01 uM after 48 hrs by sulforhodamine B assay; conditions: SW-620, 48 h, read-out: Activity
[12] = test system: MDA-MB-468; experiment: Cytotoxicity against human MDA-MB-468 cells assessed as cell growth at 0.01 uM after 48 hrs by sulforhodamine B assay; conditions: MDA-MB-468, 48 h, read-out: Activity
[13] = test system: MCF7; experiment: Cytotoxicity against human MCF7 cells assessed as cell growth at 0.01 uM after 48 hrs by sulforhodamine B assay; conditions: MCF7, 48 h, read-out: Activity
[14] = test system: A498; experiment: Growth inhibition of human A498 cells after 48 hrs by sulforhodamine B assay; conditions: A498, 48 h; in short: as §3
[15] = test system: BT-549; experiment: Cytotoxicity against human BT549 cells assessed as cell growth at 0.001 uM after 48 hrs by sulforhodamine B assay; conditions: BT-549, 48 h, read-out: Activity
In short: (§4)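 NCI-60 five-dose screen. Cells were grown in RPMI 1640 with 5% FBS and 2 mM L-glutamine, plated at 5000–40,000 cells/well and preincubated for 24 h. Time-zero plates were TCA-fixed. DMSO-solubilized drug was added at five concentrations (10-fold or ½-log serial dilutions) for 48 h at 37 °C, 5% CO2. Cells were TCA-fixed, stained with 0.4% SRB and read at 515 nm. Percent growth used time-zero, control and test absorbances.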

[16] = test system: OVCAR-4; experiment: Cytotoxicity against human OVCAR4 cells assessed as cell growth at 10 uM; conditions: read-out: Activity; in short: as §2
[17] = test system: TK-10; experiment: Growth inhibition of human TK10 cells after 48 hrs by sulforhodamine B assay; conditions: TK-10, 48 h; in short: as §1
[18] = test system: ACHN; experiment: Cytotoxicity against human ACHN cells assessed as cell growth at 10 uM after 48 hrs by sulforhodamine B assay; conditions: read-out: Activity; in short: as §4
[19] = test system: SNB-19; experiment: Cytotoxicity against human SNB19 cells assessed as cell growth at 1 uM after 48 hrs by sulforhodamine B assay; conditions: SNB-19, 48 h, read-out: Activity
[20] = test system: K562; experiment: Cytotoxicity against human K562 cells assessed as cell growth at 1 uM after 48 hrs by sulforhodamine B assay; conditions: K562, 48 h, read-out: Activity
[21] = test system: MDA-MB-231; experiment: Cytotoxicity against human MDA-MB-231 cells assessed as cell growth at 1 uM after 48 hrs by sulforhodamine B assay; conditions: MDA-MB-231, 48 h, read-out: Activity
[22] = test system: SF-295; experiment: Cytotoxicity against human SF295 cells assessed as cell growth at 0.01 uM after 48 hrs by sulforhodamine B assay; conditions: SF-295, 48 h, read-out: Activity
[23] = test system: SK-MEL-5; experiment: Growth inhibition of human SK-MEL-5 cells after 48 hrs by sulforhodamine B assay; conditions: SK-MEL-5, 48 h; in short: as §1
[24] = test system: DU-145; experiment: Growth inhibition of human DU145 cells after 48 hrs by sulforhodamine B assay; conditions: DU-145, 48 h; in short: as §3
[25] = test system: OVCAR-8; experiment: Cytotoxicity against human OVCAR8 cells assessed as cell growth at 0.01 uM after 48 hrs by sulforhodamine B assay; conditions: OVCAR-8, 48 h, read-out: Activity
[26] = test system: LOX IMVI; experiment: Cytotoxicity against human LOXIMVI cells assessed as cell growth at 0.01 uM after 48 hrs by sulforhodamine B assay; conditions: read-out: Activity
[27] = test system: NCI-H23; experiment: Growth inhibition of human NCI-H23 cells after 48 hrs by sulforhodamine B assay; conditions: NCI-H23, 48 h; in short: as §1
[28] = test system: OVCAR-4; experiment: Cytotoxicity against human OVCAR4 cells assessed as cell growth at 10 uM after 48 hrs by sulforhodamine B assay; conditions: OVCAR-4, 48 h, read-out: Activity
[29] = read-out: LC50 (the source's name)

In the case of `Cc1cc(O)cc(-c2nn(CC#N)cc2-c2ccnc(-c3ccc(Oc4ccccc4)cc3)c2)c1`, the growth at 0.01 µM [1] is reported as 99%, the growth at 10 µM [2] is reported as 44.3% and the GI50 [3] is reported as 2.02 µM. For the same compound, the TGI [3] was 6.08 µM, the CC50 [3, 29] was over 100 µM and the growth at 10 µM [4] was -49%. The growth at 0.1 µM [5] was 91%, the growth at 10 µM [6] was 64.3% and the growth at 0.001 µM [7] was 96%. The growth at 0.01 µM [8] was 112%, the GI50 [9] was 2.66 µM and the TGI [9] was 11.2 µM. For the same compound, the CC50 [9, 29] was 43.1 µM, the growth at 0.1 µM [10] was 81% and the growth at 0.01 µM [11] was 88%. It also gave a growth at 0.01 µM [12] of 85%, a growth at 0.01 µM [13] of 92% and a GI50 [14] of 3.87 µM. It also gave an LC50 [14] of 44.1 µM, a TGI [14] of 16.7 µM and a growth at 0.001 µM [15] of 96%. The growth at 10 µM [16] was 49.8%, the GI50 [17] was 4.25 µM and the TGI [17] was 15.1 µM. For the same compound, the CC50 [17, 29] was 43.6 µM, the growth at 10 µM [18] was -91% and the growth at 1 µM [19] was 55%. It also gave a growth at 1 µM [20] of -13%, a growth at 1 µM [21] of -13% and a growth at 0.01 µM [22] of 94%. For the same compound, the GI50 [23] was 2.93 µM, the TGI [23] was 9.9 µM and the CC50 [23, 29] was 31.5 µM. For the same compound, the GI50 [24] was 2.28 µM, the LC50 [24] was 26.1 µM and the TGI [24] was 7.18 µM. For the same compound, the growth at 0.01 µM [25] was 91%, the growth at 0.01 µM [26] was 101% and the GI50 [27] was 1.94 µM. The TGI [27] was 3.97 µM, the CC50 [27, 29] was 8.13 µM and the growth at 10 µM [28] was -83%.
